# From ChEMBL document CHEMBL5376013, “Design, synthesis and biological evaluation of novel morpholinopyrimidine-5-carbonitrile derivatives as dual PI3K/mTOR inhibitors” (RSC Med Chem, 2024)
# How the values were obtained:
# Assay type in all cases: functional
# Conditions in all cases: read-out: GI
# CCRF-CEM = test: Antitumor activity against human CCRF-CEM cells assessed as growth inhibition at 10 uM relative to control
# In short: (§1)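 After drug addition, plates were incubated 48 h at 37 °C under 5% CO2. Adherent cells were fixed with cold TCA (10% final, 60 min, 4 °C) and suspension cells with 16% final TCA. Staining used 0.4% SRB in 1% acetic acid, solubilized in 10 mM trizma, read at A515. Percent growth was calculated from time-zero, control and treated absorbances.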
# HL-60 = test: Antitumor activity against human HL-60 cells assessed as growth inhibition at 10 uM relative to control; in short: as §1
# K562 = test: Antitumor activity against human K562 cells assessed as growth inhibition at 10 uM relative to control; in short: as §1
# MOLT-4 = test: Antitumor activity against human MOLT-4 cells assessed as growth inhibition at 10 uM relative to control; in short: as §1
# RPMI-8226 = test: Antitumor activity against human RPMI-8226 cells assessed as growth inhibition at 10 uM relative to control; in short: as §1
# SR = test: Antitumor activity against human SR cells assessed as growth inhibition at 10 uM relative to control
# In short: (§2)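 Drug exposure 48 h at 37 °C, 5% CO2. Adherent cells fixed with cold TCA (10% final), suspension cells with TCA (16% final). Stained with 0.4% SRB in 1% acetic acid, dissolved in 10 mM Tris, A515. Growth relative to time-zero and untreated control.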
# A549 = test: Antitumor activity against human A549 cells assessed as growth inhibition at 10 uM relative to control; in short: as §1
# HOP-62 = test: Antitumor activity against human HOP-62 cells assessed as growth inhibition at 10 uM relative to control; in short: as §1
# HOP-92 = test: Antitumor activity against human HOP-92 cells assessed as growth inhibition at 10 uM relative to control; in short: as §1
# NCI-H226 = test: Antitumor activity against human NCI-H226 cells assessed as growth inhibition at 10 uM relative to control; in short: as §1
# NCI-H23 = test: Antitumor activity against human NCI-H23 cells assessed as growth inhibition at 10 uM relative to control; in short: as §1
# NCI-H522 = test: Antitumor activity against human NCI-H522 cells assessed as growth inhibition at 10 uM relative to control; in short: as §1
# COLO 205 = test: Antitumor activity against human COLO 205 cells assessed as growth inhibition at 10 uM relative to control; in short: as §1
# HCT-116 = test: Antitumor activity against human HCT-116 cells assessed as growth inhibition at 10 uM relative to control; in short: as §1
# HCT-15 = test: Antitumor activity against human HCT-15 cells assessed as growth inhibition at 10 uM relative to control; in short: as §1
# HT-29 = test: Antitumor activity against human HT-29 cells assessed as growth inhibition at 10 uM relative to control; in short: as §1
# SW-620 = test: Antitumor activity against human SW-620 cells assessed as growth inhibition at 10 uM relative to control; in short: as §2
# SF-268 = test: Antitumor activity against human SF-268 cells assessed as growth inhibition at 10 uM relative to control; in short: as §1
# SF-295 = test: Antitumor activity against human SF-295 cells assessed as growth inhibition at 10 uM relative to control; in short: as §1
# SF-539 = test: Antitumor activity against human SF-539 cells assessed as growth inhibition at 10 uM relative to control; in short: as §1
# SNB-75 = test: Antitumor activity against human SNB-75 cells assessed as growth inhibition at 10 uM relative to control; in short: as §2
# U-251 = test: Antitumor activity against human U-251 cells assessed as growth inhibition at 10 uM relative to control; in short: as §2
# LOX IMVI = test: Antitumor activity against human LOX IMVI cells assessed as growth inhibition at 10 uM relative to control; in short: as §1
# Malme-3M = test: Antitumor activity against human Malme-3M cells assessed as growth inhibition at 10 uM relative to control; in short: as §1
# MDA-MB-435 = test: Antitumor activity against human MDA-MB-435 cells assessed as growth inhibition at 10 uM relative to control; in short: as §1
# SK-MEL-2 = test: Antitumor activity against human SK-MEL-2 cells assessed as growth inhibition at 10 uM relative to control; in short: as §1
# SK-MEL-5 = test: Antitumor activity against human SK-MEL-5 cells assessed as growth inhibition at 10 uM relative to control; in short: as §2
# UACC-62 = test: Antitumor activity against human UACC-62 cells assessed as growth inhibition at 10 uM relative to control; in short: as §2
# IGROV-1 = test: Antitumor activity against human IGROV-1 cells assessed as growth inhibition at 10 uM relative to control; in short: as §1
# OVCAR-8 = test: Antitumor activity against human OVCAR-8 cells assessed as growth inhibition at 10 uM relative to control; in short: as §1
# NCI/ADR-RES = test: Antitumor activity against human NCI-ADR-RES cells assessed as growth inhibition at 10 uM relative to control; in short: as §1
# SK-OV-3 = test: Antitumor activity against human SK-OV-3 cells assessed as growth inhibition at 10 uM relative to control; in short: as §2
# 786-0 = test: Antitumor activity against human 786-0 cells assessed as growth inhibition at 10 uM relative to control; in short: as §1
# A498 = test: Antitumor activity against human A498 cells assessed as growth inhibition at 10 uM relative to control; in short: as §1
# ACHN = test: Antitumor activity against human ACHN cells assessed as growth inhibition at 10 uM relative to control; in short: as §1
# CAKI-1 = test: Antitumor activity against human CAKI-1 cells assessed as growth inhibition at 10 uM relative to control; in short: as §1
# RXF 393 = test: Antitumor activity against human RXF 393 cells assessed as growth inhibition at 10 uM relative to control; in short: as §1
# SN12C = test: Antitumor activity against human SN12C cells assessed as growth inhibition at 10 uM relative to control; in short: as §2
# TK-10 = test: Antitumor activity against human TK-10 cells assessed as growth inhibition at 10 uM relative to control; in short: as §2
# UO-31 = test: Antitumor activity against human UO-31 cells assessed as growth inhibition at 10 uM relative to control; in short: as §2
# DU-145 = test: Antitumor activity against human DU-145 cells assessed as growth inhibition at 10 uM relative to control; in short: as §1
# MCF7 = test: Antitumor activity against human MCF7 cells assessed as growth inhibition at 10 uM relative to control; in short: as §1
# MDA-MB-231 = test: Antitumor activity against human MDA-MB-231 cells assessed as growth inhibition at 10 uM relative to control; in short: as §1
# Hs-578T = test: Antitumor activity against human Hs-578T cells assessed as growth inhibition at 10 uM relative to control; in short: as §1
# T47D = test: Antitumor activity against human T47D cells assessed as growth inhibition at 10 uM relative to control; in short: as §2
# MDA-MB-468 = test: Antitumor activity against human MDA-MB-468 cells assessed as growth inhibition at 10 uM relative to control; in short: as §1
compound,measurement,setting,value
COc1cc(/C=N/Nc2nc(-c3ccc(Cl)cc3)c(C#N)c(N3CCOCC3)n2)cc(OC)c1OC,inhibition of growth at 10 µM,CCRF-CEM,58.1%
same,inhibition of growth at 10 µM,HL-60,40.8%
same,inhibition of growth at 10 µM,K562,51.2%
same,inhibition of growth at 10 µM,MOLT-4,65.9%
same,inhibition of growth at 10 µM,RPMI-8226,74.6%
same,inhibition of growth at 10 µM,SR,85.6%
same,inhibition of growth at 10 µM,A549,41.4%
same,inhibition of growth at 10 µM,HOP-62,10.2%
same,inhibition of growth at 10 µM,HOP-92,59.1%
same,inhibition of growth at 10 µM,NCI-H226,59.1%
same,inhibition of growth at 10 µM,NCI-H23,13.3%
same,inhibition of growth at 10 µM,NCI-H522,31.4%
same,inhibition of growth at 10 µM,COLO 205,46.6%
same,inhibition of growth at 10 µM,HCT-116,55.4%
same,inhibition of growth at 10 µM,HCT-15,48%
same,inhibition of growth at 10 µM,HT-29,69.3%
same,inhibition of growth at 10 µM,SW-620,10.3%
same,inhibition of growth at 10 µM,SF-268,17.6%
same,inhibition of growth at 10 µM,SF-295,13.8%
same,inhibition of growth at 10 µM,SF-539,35.5%
same,inhibition of growth at 10 µM,SNB-75,48.9%
same,inhibition of growth at 10 µM,U-251,43.6%
same,inhibition of growth at 10 µM,LOX IMVI,70%
same,inhibition of growth at 10 µM,Malme-3M,< 1%
same,inhibition of growth at 10 µM,MDA-MB-435,20.1%
same,inhibition of growth at 10 µM,SK-MEL-2,20.4%
same,inhibition of growth at 10 µM,SK-MEL-5,71%
same,inhibition of growth at 10 µM,UACC-62,31.7%
same,inhibition of growth at 10 µM,IGROV-1,39.1%
same,inhibition of growth at 10 µM,OVCAR-8,46.6%
same,inhibition of growth at 10 µM,NCI/ADR-RES,59%
same,inhibition of growth at 10 µM,SK-OV-3,< 1%
same,inhibition of growth at 10 µM,786-0,28.3%
same,inhibition of growth at 10 µM,A498,33.7%
same,inhibition of growth at 10 µM,ACHN,36.7%
same,inhibition of growth at 10 µM,CAKI-1,< 1%
same,inhibition of growth at 10 µM,RXF 393,30.5%
same,inhibition of growth at 10 µM,SN12C,35.4%
same,inhibition of growth at 10 µM,TK-10,15.7%
same,inhibition of growth at 10 µM,UO-31,67%
same,inhibition of growth at 10 µM,DU-145,32.2%
same,inhibition of growth at 10 µM,MCF7,< 35.5%
same,inhibition of growth at 10 µM,MDA-MB-231,27.8%
same,inhibition of growth at 10 µM,Hs-578T,14.4%
same,inhibition of growth at 10 µM,T47D,51.8%
same,inhibition of growth at 10 µM,MDA-MB-468,32.1%
